22 compounds from ChEMBL document CHEMBL4043283, “Discovery and Preclinical Development of IIIM-290, an Orally Active Potent Cyclin-Dependent Kinase Inhibitor” (J Med Chem, 2018) can be followed below.

The target of assay [1] is CDK2/Cyclin A2 (Homo sapiens) (UniProt P24941+P20248). Put plainly: Inhibition of CDK2/cyclin A (unknown origin) at 0.5 uM using histone H1 as substrate after 30 mins in presence of [33P]-gamma-ATP by filter binding assay relative to control. In kind it is protein-complex assay.
Assay [2] concerns the target CDK9/cyclin T1 (Homo sapiens) (UniProt O60563+P50750). Put plainly: Inhibition of CDK9/cyclin T1 (unknown origin) at 0.5 uM using YSPTSPSYSPTSPSYSPTSPKKK as substrate after 30 mins in presence of [33P]-gamma-ATP by filter binding assay relative to control. In kind it is protein-complex assay.
The test system of another assay is HL-60. Description: Growth inhibition of human HL60 cells at 10 uM after 48 hrs by MTT assay relative to control. It counts as functional. The following applies: HL-60, 48 h, read-out: GI. Summed up:
(§1)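 Single-concentration primary screen at 10 μM by MTT assay. Cells were NCI-sourced cancer lines grown in appropriate medium at 37 °C, 95% humidity, 5% CO2. Growth inhibition is expressed relative to control.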
On the technique in general: Tetrazolium assays rely on reduction of a dye to a coloured formazan, in cell work by metabolically active cells.

The next assay deals with PC-3. Description: Growth inhibition of human PC3 cells at 10 uM after 48 hrs by MTT assay relative to control. It counts as functional. The following applies: PC-3, 48 h, read-out: GI. An outline of the steps: as §1
The subject of another assay is MIA PaCa-2. Description: Growth inhibition of human MIAPaCa2 cells at 10 uM after 48 hrs by MTT assay relative to control. The settings on record: MIA PaCa-2, 48 h, read-out: GI. It counts as functional. Summed up:
as §1

The next assay relates to MCF7. Description: Growth inhibition of human MCF7 cells at 10 uM after 48 hrs by MTT assay relative to control. The settings on record: MCF7, 48 h, read-out: GI. It counts as functional. An outline of the steps:
as §1

A further assay has as its system Caco-2. Description: Growth inhibition of human Caco2 cells at 10 uM after 48 hrs by MTT assay relative to control. It counts as functional. The following applies: Caco-2, 48 h, read-out: GI. An outline of the steps: as §1

For orientation: inhibition means the change of the read-out against control, counted positive when it falls. As to `Cc1cc(=O)c2c(O)c(CN3CCN(C(=O)OC(C)(C)C)CC3)c(O)c([C@H]3CCN(C)C[C@H]3O)c2o1`, the figures for the inhibition in assay [1] and in assay [2] were 2% and 0%, respectively. Also, the inhibition of growth at 10 µM with HL-60 turned out to be 13%; with PC-3, 1%; in the assay on MIA PaCa-2, 6%; with MCF7, 16%; with Caco-2 it was 21%.

As to `Cc1cc(=O)c2c(O)c(CN(C(C)C)C(C)C)c(O)c([C@H]3CCN(C)C[C@H]3O)c2o1`, the results for the inhibition in assay [1] and in assay [2] were 1% and 12%, respectively. Moreover, the inhibition of growth at 10 µM in the assay on HL-60 is 21%; in the assay with PC-3, 0%; in the assay on MIA PaCa-2, 11%; in the assay on MCF7 it was 33%; in the assay on Caco-2, 22%.

Consider `Cc1cc(=O)c2c(O)c(CN3CCOCC3)c(O)c([C@H]3CCN(C)C[C@H]3O)c2o1`, for which the inhibition in assay [1] and in assay [2] was 0% each time. For the same compound, the inhibition of growth at 10 µM in the assay on HL-60 worked out at 8%; in the assay on PC-3 it was 21%; in the assay on MIA PaCa-2 it was 4%; in the assay with MCF7, 22%; with Caco-2, 11%.

As to `Cc1cc(=O)c2c(O)c(CN3CCC(Cc4ccccc4)CC3)c(O)c([C@H]3CCN(C)C[C@H]3O)c2o1`, the figures for the inhibition in assay [1] and in assay [2] were 4% and 0%, respectively. Also, the inhibition of growth at 10 µM in the assay with HL-60 was 28%; with PC-3, 16%; with MIA PaCa-2 it was 18%; in the assay with MCF7, 17%; in the assay on Caco-2 it was 21%.

For the compound `Cc1oc2c([C@H]3CCN(C)C[C@H]3O)c(O)cc(O)c2c(=O)c1C(O)c1cc(F)cc(F)c1` (some centres undefined), the figures for the inhibition in assay [1] and in assay [2] were 2% and 10%, respectively. Also, the inhibition of growth at 10 µM in the assay on HL-60 was determined as 30%; with PC-3, 0%; in the assay on MIA PaCa-2 it was 6%; in the assay with MCF7, 25%; in the assay with Caco-2, 10%.

With `Cc1oc2c([C@H]3CCN(C)C[C@H]3O)c(O)cc(O)c2c(=O)c1C(O)c1cccc(Cl)c1Cl` (some centres undefined), the inhibition in assay [1] and in assay [2] was 0% throughout. Also, the inhibition of growth at 10 µM in the assay with HL-60 came to 12%; in the assay on PC-3, 20%; in the assay with MIA PaCa-2, 2%; in the assay on MCF7 it was 7%; with Caco-2, 3%.

`Cc1cc(=O)c2c(O)c(CN3CC(O)CC3C(=O)O)c(O)c([C@H]3CCN(C)C[C@H]3O)c2o1` (some centres undefined): the inhibition in assay [1] was determined as 10%; in assay [2], 8%. Besides, the inhibition of growth at 10 µM in the assay on HL-60 is 28%; in the assay with PC-3 it was 0%; with MIA PaCa-2, 23%; with MCF7, 25%; with Caco-2, 19%.

`COc1ccc(C(O)c2c(C)oc3c([C@H]4CCN(C)C[C@H]4O)c(O)cc(O)c3c2=O)cc1Br` (some centres undefined): the results for the inhibition in assay [1] and in assay [2] were 3% and 0%, respectively. Also, the inhibition of growth at 10 µM in the assay with HL-60 was 23%; with PC-3, 0%; in the assay with MIA PaCa-2, 3%; in the assay on MCF7, 41%; with Caco-2 it was 0%.

On to `Cc1cc(=O)c2c(O)c(CN3CCCCC3)c(O)c([C@H]3CCN(C)C[C@H]3O)c2o1`, for which the inhibition in assay [1] and in assay [2] was 10% each time. Moreover, the inhibition of growth at 10 µM in the assay on HL-60 came out at 32%; with PC-3 it was 14%; with MIA PaCa-2 it was 14%; in the assay with MCF7 it was 15%; in the assay with Caco-2, 22%.

Regarding `Cc1oc2c([C@H]3CCN(C)C[C@H]3O)c(O)cc(O)c2c(=O)c1C(O)c1c(F)cccc1Cl` (some centres undefined), the inhibition in assay [1] and in assay [2] was 0% throughout. For the same compound, the inhibition of growth at 10 µM with HL-60 is 49%; with PC-3 it was 0%; in the assay with MIA PaCa-2, 41%; with MCF7, 41%; with Caco-2 it was 18%.

As for `CCOC(=O)N1CCN(Cc2c(O)c([C@H]3CCN(C)C[C@H]3O)c3oc(C)cc(=O)c3c2O)CC1`, the inhibition turned out to be 5% in assay [1] and 0% in assay [2]. The inhibition of growth at 10 µM in the assay on HL-60 stood at 16%; with PC-3, 1%; with MIA PaCa-2, 4%; with MCF7 it was 31%; with Caco-2, 18%.

Turning to `Cc1cc(=O)c2c(O)cc(OCc3ccco3)c([C@H]3CCN(C)C[C@H]3O)c2o1`, the inhibition is 7% in assay [1] and 8% in assay [2]. For the same compound, the inhibition of growth at 10 µM with HL-60 worked out at 32%; in the assay on PC-3, 14%; with MIA PaCa-2, 7%; in the assay with MCF7, 6%; with Caco-2 it was 17%.

With `Cc1oc2c([C@H]3CCN(C)C[C@H]3O)c(O)cc(O)c2c(=O)c1C(O)c1ccc(Cl)cc1` (some centres undefined), the inhibition in assay [1] and in assay [2] was 0% throughout. Moreover, the inhibition of growth at 10 µM came to 2% in the assay with HL-60; 41% with PC-3; 15% in the assay with MIA PaCa-2; 6% in the assay with MCF7; 3% in the assay on Caco-2.

Turning to `Cc1oc2c([C@H]3CCN(C)C[C@H]3O)c(O)cc(O)c2c(=O)c1C(O)c1ccc([N+](=O)[O-])cc1` (some centres undefined), the inhibition in assay [1] worked out at 6%; in assay [2], 8%. Further, the inhibition of growth at 10 µM in the assay with HL-60 was found to be 0%; in the assay with PC-3, 24%; in the assay with MIA PaCa-2, 2%; with MCF7, 4%; in the assay on Caco-2 it was 5%.

Regarding `Cc1oc2c([C@H]3CCN(C)C[C@H]3O)c(O)cc(O)c2c(=O)c1C(O)c1csc([N+](=O)[O-])c1` (some centres undefined), the inhibition was 7% in assay [1] and 0% in assay [2]. Further, the inhibition of growth at 10 µM stood at 45% in the assay with HL-60; 0% in the assay with PC-3; 41% with MIA PaCa-2; 20% in the assay with MCF7; 3% with Caco-2.

`Cc1oc2c([C@H]3CCN(C)C[C@H]3O)c(O)cc(O)c2c(=O)c1C(O)c1c(Cl)cccc1Cl` (some centres undefined): the inhibition in assay [1] and in assay [2] was 0% in each case. Also, the inhibition of growth at 10 µM with HL-60 amounted to 14%; in the assay on PC-3, 0%; in the assay on MIA PaCa-2, 0%; with MCF7 it was 33%; in the assay with Caco-2, 24%.

Turning to `CCN(CC)Cc1c(O)c([C@H]2CCN(C)C[C@H]2O)c2oc(C)cc(=O)c2c1O`, the inhibition was 0% in assay [1] and 4% in assay [2]. In addition, the inhibition of growth at 10 µM in the assay on HL-60 came out at 47%; in the assay with PC-3, 2%; in the assay with MIA PaCa-2, 27%; in the assay with MCF7, 24%; in the assay on Caco-2, 17%.

As to `CCCCCCCCCC/C=C/c1c(C)oc2c([C@H]3CCN(C)C[C@H]3O)c(O)cc(O)c2c1=O`, the inhibition in assay [1] was determined as 5%; in assay [2], 11%. The inhibition of growth at 10 µM is 9% in the assay on HL-60; 0% in the assay on PC-3; 4% in the assay on MIA PaCa-2; 7% in the assay with MCF7; 10% in the assay on Caco-2.

As to `CCOc1ccc(Br)c(C(O)c2c(C)oc3c([C@H]4CCN(C)C[C@H]4O)c(O)cc(O)c3c2=O)c1` (some centres undefined), the inhibition amounted to 0% in assay [1] and 2% in assay [2]. For the same compound, the inhibition of growth at 10 µM in the assay on HL-60 amounted to 2%; in the assay with PC-3 it was 0%; in the assay with MIA PaCa-2 it was 4%; with MCF7 it was 9%; in the assay with Caco-2, 5%.

In the case of `Cc1cc(=O)c2c(O)cc(OC/C=C/c3ccccc3)c([C@H]3CCN(C)C[C@H]3O)c2o1`, the inhibition worked out at 7% in assay [1] and 8% in assay [2]. Also, the inhibition of growth at 10 µM in the assay on HL-60 is 21%; in the assay with PC-3, 18%; in the assay with MIA PaCa-2, 11%; in the assay on MCF7, 7%; in the assay with Caco-2, 9%.

As to `Cc1cc(=O)c2c(O)c(CN3CCC(c4ccccc4)CC3)c(O)c([C@H]3CCN(C)C[C@H]3O)c2o1`, the results for the inhibition in assay [1] and in assay [2] were 0% and 6%, respectively. In addition, the inhibition of growth at 10 µM in the assay with HL-60 is 26%; in the assay with PC-3 it was 22%; in the assay on MIA PaCa-2 it was 16%; with MCF7, 23%; in the assay with Caco-2 it was 21%.

On to `Cc1cc(=O)c2c(O)c(CN3CCC(N4CCCCC4)CC3)c(O)c([C@H]3CCN(C)C[C@H]3O)c2o1`, for which the results for the inhibition in assay [1] and in assay [2] were 10% and 5%, respectively. Besides, the inhibition of growth at 10 µM worked out at 34% in the assay on HL-60; 17% with PC-3; 23% with MIA PaCa-2; 25% in the assay on MCF7; 31% in the assay on Caco-2.
